Measured values gathered from unrelated publications.
Cell line: NCI-H1299
Observed: cell growth or viability

COc1ccccc1/C=C/CNCC(O)COc1cccc2ncccc12 (centres unmarked)
IC50 (CCK-8; 72 h): 36.6 µM

COc1cc(Nc2nccc(-c3cnn4nc(OC)ccc34)n2)cc(C(F)(F)F)c1
IC50 (ATP luminescence): 0.26 µM

COc1cc2c(Nc3ccc(NC(=O)c4ccccc4)cc3)ncnc2cc1OCCCN1CCOCC1
IC50 (MTS; 48 h): 1.1 µM

C/C(=N\O)c1ccc(-c2ccc(O)c(Cl)c2)c(Cl)c1O
IC50 (MTT; 48 h): 45.8 µM

OCc1cn(Cc2cccc(Cl)c2)c2ccccc12
IC50 (SRB; 72 h): ≥ 13 µM

CC(C)C[C@H](NC(=O)[C@H](Cc1ccccc1)NC(=O)c1cnccn1)B(O)O
IC50 (ATP luminescence): 0.0099 µM

O=c1[nH]cc(S(=O)(=O)Nc2cccc(-c3nnc(-c4cccc(Cl)c4)o3)c2)c(=O)[nH]1
IC50 (MTT; 24 h): 27.6 µM

COc1ccccc1/C=C/CNCC(O)COc1ccc2ncccc2c1 (centres unmarked)
IC50 (CCK-8; 72 h): > 100 µM

C/C(=N\O)c1ccc(-c2ccc(O)c(C)c2)c(Cl)c1O
IC50 (MTT; 48 h): 30.3 µM

OCc1cn(Cc2ccc(Cl)cc2)c2ccccc12
IC50 (SRB; 72 h): ≥ 13 µM

COc1ccccc1/C=C/CNCC(O)COc1cccc2c1[nH]c1ccccc12 (centres unmarked)
IC50 (CCK-8; 72 h): 16.3 µM
